In assay [1] the test system is Lipid bilayer. Kind of assay: Binding affinity to NBD-PE embedded 9:1 DMPC/DMPG giant vesicle at 6.05 uM by FRET analysis. Summed up: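 Giant vesicles containing NBD-PE (100:1 phospholipid:fluorophore) were mixed with 6.05 μM compound from DMSO stock in Tris/sucrose/KCl buffer pH 7.4. NBD-PE emission was recorded after excitation at 330–370 nm, the indole excitation range. Triton addition served as the disruption control.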

Assay [2] has as its target T1, RAS guanyl-releasing protein 1 (Homo sapiens, UniProt O95267).
T1 sequence (O95267 whole entry): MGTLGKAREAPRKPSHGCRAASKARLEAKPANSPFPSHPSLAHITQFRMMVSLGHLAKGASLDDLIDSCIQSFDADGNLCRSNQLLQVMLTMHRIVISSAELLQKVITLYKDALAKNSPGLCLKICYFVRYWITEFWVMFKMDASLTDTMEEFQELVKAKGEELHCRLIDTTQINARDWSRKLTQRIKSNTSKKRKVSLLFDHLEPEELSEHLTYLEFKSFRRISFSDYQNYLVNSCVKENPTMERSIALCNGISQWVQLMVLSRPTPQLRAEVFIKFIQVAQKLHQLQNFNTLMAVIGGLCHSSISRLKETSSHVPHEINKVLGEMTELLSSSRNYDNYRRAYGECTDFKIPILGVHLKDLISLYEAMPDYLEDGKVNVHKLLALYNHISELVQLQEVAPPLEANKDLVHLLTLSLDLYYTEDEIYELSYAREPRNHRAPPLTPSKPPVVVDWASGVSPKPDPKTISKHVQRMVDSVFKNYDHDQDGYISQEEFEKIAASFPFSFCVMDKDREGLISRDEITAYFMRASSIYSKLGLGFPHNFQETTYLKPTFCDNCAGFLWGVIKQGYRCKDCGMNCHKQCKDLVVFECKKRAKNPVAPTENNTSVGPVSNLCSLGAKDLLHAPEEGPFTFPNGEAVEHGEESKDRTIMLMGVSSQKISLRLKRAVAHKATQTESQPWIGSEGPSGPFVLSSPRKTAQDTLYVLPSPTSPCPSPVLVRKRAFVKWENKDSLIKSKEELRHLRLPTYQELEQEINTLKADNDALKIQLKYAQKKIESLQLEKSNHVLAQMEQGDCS
Kind of assay: Displacement of [3H]PDBu from recombinant RasGRP1 C1 domain (unknown origin) after 10 mins by scintillation counting analysis in presence of phosphatidylserine. Summed up: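 [3H]PDBu binding competition with 100 μg/ml phosphatidylserine present; PKCα and RasGRP1-C1 assayed at 37°C for stability. Values are mean ± SEM of triplicate independent experiments.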
In general terms: Loss of bound radioactivity is the signal in a displacement assay; it reports binding, not function.

Assay [3] concerns the target T2, Ras guanyl-releasing protein 3 (Homo sapiens) (UniProt Q8IV61).
T2 sequence (whole entry): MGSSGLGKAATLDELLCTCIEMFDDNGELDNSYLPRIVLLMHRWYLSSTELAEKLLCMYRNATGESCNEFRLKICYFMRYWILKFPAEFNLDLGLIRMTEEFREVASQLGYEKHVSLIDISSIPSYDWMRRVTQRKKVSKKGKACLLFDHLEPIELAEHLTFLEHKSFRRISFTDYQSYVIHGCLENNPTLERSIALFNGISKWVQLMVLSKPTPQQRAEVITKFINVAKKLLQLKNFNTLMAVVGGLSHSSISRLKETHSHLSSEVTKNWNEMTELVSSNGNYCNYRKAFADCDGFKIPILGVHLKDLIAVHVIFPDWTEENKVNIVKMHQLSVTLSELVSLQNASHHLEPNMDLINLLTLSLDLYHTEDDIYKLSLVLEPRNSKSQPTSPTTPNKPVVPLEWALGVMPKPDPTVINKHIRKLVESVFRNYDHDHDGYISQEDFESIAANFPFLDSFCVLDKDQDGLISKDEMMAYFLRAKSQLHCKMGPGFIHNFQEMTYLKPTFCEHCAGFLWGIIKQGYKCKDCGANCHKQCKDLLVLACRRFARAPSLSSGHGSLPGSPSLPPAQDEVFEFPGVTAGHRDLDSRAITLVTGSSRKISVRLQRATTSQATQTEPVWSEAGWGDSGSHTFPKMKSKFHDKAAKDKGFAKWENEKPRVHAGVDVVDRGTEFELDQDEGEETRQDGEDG
Kind of assay: Activation of RasGRP3 in human Ramos cells assessed as ERK1/2 phosphorylation at 10000 nM after 30 mins by Western blot analysis. Format: cell-based. Summed up:
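Ramos cells in RPMI-1640 with 10% FBS and 1% L-glutamine, plated at 300,000 cells/ml, were exposed after 24 h to 0.01, 0.1, 1 and 10 μM compound for 30 min. Lysates were made in PBS with 0.5% Triton X-100 and sonicated. 7.5 μg protein was run on 10% Tris-glycine gels, blotted to nitrocellulose, probed overnight with phospho-specific primary antibodies and detected by ECL.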

The species entered for assay [4] is Homo sapiens. Description: Selectivity ratio of Ki for recombinant human PKC-epsilon to Ki for recombinant RasGRP1 C1 domain (unknown origin).
Assay [5] has as its target T2, Ras guanyl-releasing protein 3 (Homo sapiens). Description: Activation of RasGRP3 (unknown origin) overexpressed in HEK293 cells assessed as protein phosphorylation at T133 at 0.1 to 30 uM after 30 mins by Western blot analysis. The assay is classed as cell-based.
The target in assay [6] is Protein kinase C delta type (Homo sapiens) (UniProt Q05655). Description: Activation of PKC-delta in HEK293 cells assessed as protein phosphorylation at S299 at 0.1 to 30 uM after 30 mins by Western blot analysis. Format: cell-based. (In general: Immunoblotting shows a protein as a band on a membrane.)
The target of assay [7] is Protein kinase C alpha type (Homo sapiens, UniProt P17252). Description: Binding affinity to recombinant human GFP-tagged PKC-alpha expressed in CHOK1 cells assessed as induction of protein translocation from plasma membrane to internal membrane at 10000 nM after 5 to 15 mins by confocal microscopic analysis. Format: cell-based. The conditions noted are these: CHO-K1. The essentials: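 CHO-K1 cells were transiently transfected with human GFP-PKCα and imaged live by confocal microscopy 24 h later (488 nm excitation, 500–530 nm emission) every 30 s for 30 min after 10 μM ligand. Membrane/cytoplasm intensity ratio from 4 μm2 regions was normalized to time 0. n = 3–6.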

Assay [8] addresses Protein kinase C delta type (Homo sapiens) (UniProt Q05655). Description: Activation of PKC-delta in HEK293 cells overexpressing RasGRP3 assessed as protein phosphorylation at S299 at 0.1 to 30 uM after 30 mins by Western blot analysis. The assay is classed as cell-based.
The nature of assay [9]: Binding affinity to 9:1 DMPG/DMPC giant vesicle at 6.05 uM by fluorescence emission spectra analysis. The note with it: in the assay text read “9:1 DMPC/DMPG” for “9:1 DMPG/DMPC”. The essentials:
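Intrinsic 1-methylindole emission of 6.05 μM compound in Tris/sucrose/KCl buffer pH 7.4 was recorded at 27°C while titrating with DMPC/DMPG giant vesicles (5–30 μL), with excitation at each compound's own wavelength. Vesicle light scattering was under 5% of the signal.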

Assay [10] concerns the target T3, Ras guanyl-releasing protein 3 (Homo sapiens, UniProt Q8IV61).
T3 sequence (Q8IV61 whole entry): T2 sequence (whole entry)
Kind of assay: Displacement of [3H]PDBu from recombinant human GFP-tagged RasGRP3 expressed in Escherichia coli BL21 after 5 mins by scintillation counting analysis in presence of phosphatidylserine. Summed up: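 Competition for [3H]PDBu binding to RasGRP3 with 100 μg/ml phosphatidylserine present, run at 18°C to optimize stability. Values are mean ± SEM of triplicate independent experiments.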

Assay [11] is filed under the species Homo sapiens. Kind of assay: Selectivity ratio of Ki for recombinant human PKC-epsilon to Ki for recombinant human GFP-tagged RasGRP3.

Calls of active or inactive are those of the source. The calls are words filed in the database; no cut-off is given here.

The source of these data is ChEMBL document CHEMBL3286272, “Synthesis, biological, and biophysical studies of DAG-indololactones designed as selective activators of RasGRP” (Bioorg Med Chem, 2014).

Sequence of Protein kinase C delta type (Homo sapiens) (Q05655 whole entry, looked up): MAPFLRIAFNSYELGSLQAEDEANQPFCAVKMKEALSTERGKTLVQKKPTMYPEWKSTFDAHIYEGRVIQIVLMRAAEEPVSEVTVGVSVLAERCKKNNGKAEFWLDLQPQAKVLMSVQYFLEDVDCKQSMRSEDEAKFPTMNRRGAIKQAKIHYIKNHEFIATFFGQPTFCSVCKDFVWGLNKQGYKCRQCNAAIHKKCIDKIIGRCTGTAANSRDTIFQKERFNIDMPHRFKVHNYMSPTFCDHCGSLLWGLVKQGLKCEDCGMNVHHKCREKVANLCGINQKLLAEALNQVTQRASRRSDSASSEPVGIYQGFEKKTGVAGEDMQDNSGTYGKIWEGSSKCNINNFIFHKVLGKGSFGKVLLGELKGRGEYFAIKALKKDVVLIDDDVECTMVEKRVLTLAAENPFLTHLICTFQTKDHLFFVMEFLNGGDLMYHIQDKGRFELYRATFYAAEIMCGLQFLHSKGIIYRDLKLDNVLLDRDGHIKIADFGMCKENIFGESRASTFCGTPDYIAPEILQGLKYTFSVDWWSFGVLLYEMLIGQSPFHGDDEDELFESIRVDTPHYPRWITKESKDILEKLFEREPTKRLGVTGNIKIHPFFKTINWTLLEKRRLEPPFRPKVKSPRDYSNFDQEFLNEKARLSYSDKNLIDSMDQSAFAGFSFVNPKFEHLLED

Take `CCCC(CCC)C(=O)OCC1(CO)C/C(=C\c2ccc3c(ccn3C)c2)C(=O)O1` (centres undefined): the outcome in assay [1], in assay [3], in assay [5], in assay [6], in assay [7] and in assay [8] was Active. Further, the Ki in assay [2] was 0.41 nM; in assay [10] it was 0.34 nM. Moreover, the Ratio Ki in [4] was found to be 5.3; in assay [11], 6.4. For the same compound, the outcome in assay [9] was inactive.
For `CCCC(CCC)C(=O)OCC1(CO)C/C(=C\c2cccc3c2ccn3C)C(=O)O1` (centres undefined), the Ki worked out at 1.55 nM in assay [2] and 1.63 nM in [10]. Moreover, the outcome in [3], in [5], in assay [6], in assay [7], in assay [8] and in [9] was Active. The values for the Ratio Ki in assay [4] and in assay [11] were 9.4 and 9, respectively.
For `CCCC(CCC)C(=O)OCC1(CO)C/C(=C\c2cn(C)c3ccccc23)C(=O)O1` (centres undefined), the result in assay [1] and in assay [9] was inactive. Also, the Ki in assay [2] was 0.25 nM; in assay [10], 0.33 nM. The outcome in assay [3], in [5], in [6], in assay [7] and in assay [8] was Active. Moreover, the figures for the Ratio Ki in [4] and in [11] were 84 and 64, respectively.
As to `CCCC(CCC)C(=O)OCC1(CO)C/C(=C\c2cccc3ccn(C)c23)C(=O)O1` (centres undefined), the outcome in assay [1], in assay [3], in assay [5], in assay [6], in assay [7] and in assay [8] was Active. Moreover, the Ki worked out at 0.69 nM in assay [2] and 1.12 nM in assay [10]. Moreover, the Ratio Ki came to 17 in [4] and 11 in assay [11]. The outcome in assay [9] was inactive.
`CCCC(CCC)C(=O)OCC1(CO)C/C(=C\c2ccc3ccn(C)c3c2)C(=O)O1` (centres undefined): the outcome in [1], in assay [3], in assay [5], in [6], in [7] and in [8] was Active. In [9], the outcome was Active. Further, the values for the Ki in [2] and in assay [10] were 0.87 nM and 1.22 nM, respectively. The Ratio Ki was 9.3 in assay [4] and 6.6 in assay [11].

As a reminder, the Ki is the dissociation constant of the complex between target and ligand, obtained from inhibition or displacement.
